# Assay results as given in ChEMBL document CHEMBL1138516, “Synthesis and biophysical characterization of chlorambucil anticancer ether lipid prodrugs” (J Med Chem, 2009).
# Legend:
# Type in all cases: functional, cell-based
# [1] = Cytotoxicity against human MT3 cells assessed as cell viability after 48 hrs by MTT assay; settings: MT-3, 48 h
# Outline: (§1)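 HT-29 colon and ES-2 ovarian cells were grown in McCoy's 5A with 10% FCS and 1% Pen-Strep, and MT-3 breast cells in RPMI. Cells were seeded at 1 × 10⁴ per well 24 h before dosing. Free drug was given in DMSO/water (final DMSO max 0.5%). Liposomes were diluted in PBS, with lipid content set by phosphorus analysis. Exposure lasted 24 h, then cells were washed and kept 48 h in complete medium.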
# HT-29 [2] = assay: Cytotoxicity against human HT-29 cells assessed as cell viability after 48 hrs by MTT assay; settings: HT-29, 48 h; outline: as §1
# [3] = Cytotoxicity against human ES2 cells assessed as cell viability after 48 hrs by MTT assay; settings: ES-2, 48 h; outline: as §1
# HT-29 [4] = assay: Cytotoxicity against human HT-29 cells assessed as cell viability after 48 hrs by MTT assay in presence of Agkistrodon piscivorus secreted PLA2; settings: HT-29, 48 h
# Outline: (§2)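 These lines follow the same protocol: HT-29 and ES-2 cells in McCoy's 5A with 10% FCS and 1% Pen-Strep, MT-3 cells in RPMI, seeded at 1 × 10⁴ per well 24 h ahead. Liposomal prodrugs in PBS were given with Agkistrodon piscivorus piscivorus venom sPLA₂ at 5 nM final. Exposure lasted 24 h, then cells were washed and given 48 h recovery in complete medium.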
# [5] = Cytotoxicity against human MT3 cells assessed as cell viability after 48 hrs by MTT assay in presence of Agkistrodon piscivorus secreted PLA2; settings: MT-3, 48 h; outline: as §2
# [6] = Cytotoxicity against human ES2 cells assessed as cell viability after 48 hrs by MTT assay in presence of Agkistrodon piscivorus secreted PLA2; settings: ES-2, 48 h; outline: as §2
SMILES,IC50 [1] [µM],IC50 (HT-29 [2]) [µM],IC50 [3] [µM],IC50 (HT-29 [4]) [µM],IC50 [5] [µM],IC50 [6] [µM]
O=C(O)CCCc1ccc(N(CCCl)CCCl)cc1 [CHLORAMBUCIL],95,70,34,,,
CCCCCCCCCCCCCCCCCCOC[C@H](COP(=O)([O-])OCC[N+](C)(C)C)OC(=O)CCCc1ccc(N(CCCl)CCCl)cc1,> 200,> 200,,32,36,
CCCCCCCCCCCCCCCCCCOC[C@H](COP(=O)(O)OC[C@@H](O)CO)OC(=O)CCCc1ccc(N(CCCl)CCCl)cc1,> 200,> 200,97,10,36,8
CCCCCCCCCCCCCCCCCCOC[C@@H](O)COP(=O)([O-])OCC[N+](C)(C)C,35,18,30,,,
